From ChEMBL document CHEMBL1128420, “Novel steroidal inhibitors of human cytochrome P45017 alpha (17 alpha-hydroxylase-C17,20-lyase): potential agents for the treatment of prostatic cancer” (J Med Chem, 1995)

Key:
Aromatase = target: T1, Aromatase (Homo sapiens, UniProt P11511); assay: Inhibition of Cytochrome P450 19A1
T1 sequence (P11511 whole entry): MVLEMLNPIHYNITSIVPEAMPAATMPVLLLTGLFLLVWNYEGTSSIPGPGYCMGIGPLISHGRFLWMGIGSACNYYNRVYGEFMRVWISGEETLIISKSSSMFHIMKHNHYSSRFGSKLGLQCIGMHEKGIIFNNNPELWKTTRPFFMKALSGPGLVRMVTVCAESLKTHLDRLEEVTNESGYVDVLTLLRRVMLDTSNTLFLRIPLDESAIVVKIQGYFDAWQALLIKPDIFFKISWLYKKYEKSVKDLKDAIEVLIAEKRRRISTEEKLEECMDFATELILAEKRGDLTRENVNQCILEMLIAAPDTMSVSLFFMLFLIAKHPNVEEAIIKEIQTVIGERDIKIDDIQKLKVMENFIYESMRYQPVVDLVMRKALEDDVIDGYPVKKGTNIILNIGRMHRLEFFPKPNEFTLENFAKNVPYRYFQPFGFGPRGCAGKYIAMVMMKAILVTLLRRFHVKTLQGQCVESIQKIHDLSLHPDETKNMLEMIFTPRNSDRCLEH
In short: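 Aromatase from the microsomal fraction of human placenta.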

[1] = target: T2, Steroid 17-alpha-hydroxylase/17,20 lyase (Homo sapiens, UniProt P05093); assay: Ability to inhibit the C17,20-lyase enzyme by 50% using 17-alpha-hydroxyprogesterone as substrate.
T2 sequence (P05093 whole entry): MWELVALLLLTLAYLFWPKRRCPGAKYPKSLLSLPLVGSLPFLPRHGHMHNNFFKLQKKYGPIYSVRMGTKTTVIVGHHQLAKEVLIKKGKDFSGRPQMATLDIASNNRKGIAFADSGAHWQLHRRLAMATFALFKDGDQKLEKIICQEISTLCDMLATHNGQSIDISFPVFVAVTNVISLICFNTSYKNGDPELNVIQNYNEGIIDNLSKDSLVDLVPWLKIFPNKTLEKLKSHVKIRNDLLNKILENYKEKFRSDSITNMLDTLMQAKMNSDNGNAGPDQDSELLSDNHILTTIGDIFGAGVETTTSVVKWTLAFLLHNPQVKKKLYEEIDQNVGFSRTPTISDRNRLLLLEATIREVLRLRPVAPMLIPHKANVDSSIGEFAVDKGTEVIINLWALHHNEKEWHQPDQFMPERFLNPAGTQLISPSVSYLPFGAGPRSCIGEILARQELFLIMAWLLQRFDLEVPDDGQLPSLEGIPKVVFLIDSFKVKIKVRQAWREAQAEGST

[2] = target: T2, Steroid 17-alpha-hydroxylase/17,20 lyase; assay: Ability to inhibit the Steroid 17-alpha-hydroxylase/17,20 lyase enzyme by 50%.
[3] = Inhibition of Steroid 5-alpha-reductase; design: species or system Homo sapiens
In short: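 Testosterone 5α-reductase from human benign prostatic tissue.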

## C[C@]12CC[C@H](O)CC1=CC[C@@H]1[C@@H]2CC[C@]2(C)C(c3ccccn3)=CC[C@@H]12
Aromatase
  IC50: > 20000 nM
[1]
  IC50: 76 nM
[2]
  IC50: 270 nM

## C[C@]12CCC(=O)C=C1CCC1C2CC[C@]2(C)C(c3cccnc3)=CCC12 (some centres not stated)
Aromatase
  IC50: 1800 nM
[3]
  IC50: 10000 nM

## C[C@]12CCC(O)CC1=CCC1C2CC[C@]2(C)C(Cc3ccccn3)=CCC12 (some centres not stated)
[1]
  IC50: > 10000 nM
[2]
  IC50: > 10000 nM

## C[C@]12CCC(=O)C=C1CCC1C2C(=O)C[C@]2(C)C(c3cccnc3)=CCC12 (some centres not stated)
[1]
  IC50: 2.9 nM
[2]
  IC50: 13 nM

## C[C@]12CCC3C(CC[C@H]4CC(=O)CC[C@]34C)C1CC=C2c1cccnc1 (some centres not stated)
[1]
  IC50: 3 nM
[2]
  IC50: 4.7 nM

## C[C@]12CC[C@H](O)CC1=CCC1C2CC[C@@]2(C)C1CC[C@@H]2c1cccnc1 (some centres not stated)
[1]
  IC50: 23 nM
[2]
  IC50: 47 nM

## C[C@]12CCC3C(CC=C4C[C@@H](O)CC[C@@]43C)C1CCC2c1ccncc1 (single isomer, unassigned)
[1]
  IC50: 53 nM
[2]
  IC50: 160 nM

## C[C@]12CCC(Oc3c(F)c(F)c(C(F)(F)F)c(F)c3F)=CC1=CCC1C2CC[C@]2(C)C(c3cccnc3)=CCC12 (some centres not stated)
[1]
  IC50: > 10000 nM
[2]
  IC50: > 10000 nM

## C[C@]12CC[C@H](O)CC1=CC[C@@H]1[C@@H]2CC[C@]2(C)C(c3cccnc3)=CC[C@@H]12 [ABIRATERONE]
Aromatase
  IC50: > 20000 nM
[3]
  IC50: > 50000 nM

## C[C@]12CC[C@H](O)CC1=CC[C@@H]1[C@@H]2CC[C@]2(C)C(c3ccncc3)=CC[C@@H]12
Aromatase
  IC50: > 20000 nM
[1]
  IC50: 1000 nM
[2]
  IC50: 4000 nM
